In ChEMBL document CHEMBL3112439, “Inhibition of long chain fatty acyl-CoA synthetase (ACSL) and ischemia reperfusion injury” (Bioorg Med Chem Lett, 2014):
Calls of active or inactive are those of the source. No cut-off for these calls is given here.

Assays:
Mus musculus [1] = species on record: Mus musculus; experiment: Effect on mean extractable lipid mass in mouse bEND.3 cells at 15 uM relative to control; assay type: functional, cell-based
How it was run: (§1)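 In situ assay in intact bEND3 brain endothelial cells given [14C]-palmitic acid; test agents at 15 μM (triacsin C reference at 1.5 μM). Radioactivity measured in the extractable lipid fraction, the aqueous layer and the media, with total recovery summed (lipid + aqueous + media); lipid mass extracted also determined. Treated groups compared with control by one-way ANOVA and Dunnett's t test; n = 3 to 9 independent experiments.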

Mus musculus [2] = species on record: Mus musculus; experiment: Inhibition of ACSL in mouse […] bEND.3 cells assessed as inhibition of [14C]-palmitate incorporation into extractable lipids at 15 uM after 2 hrs by liquid scintillation spectrometric analysis; how it was run: as §1
Mus musculus [3] = species on record: Mus musculus; experiment: Inhibition of ACSL in mouse solubilized bEND.3 cells using [14C]-palmitic acid as substrate assessed as decrease in radioactivity in aqueous layer at 15 uM after 2 hrs by liquid scintillation spectrometric analysis
Mus musculus [4] = species on record: Mus musculus; experiment: Inhibition of ACSL in mouse solubilized bEND.3 cells using [14C]-palmitic acid as substrate assessed as increase in unincorporated radioactivity in media at 15 uM after 2 hrs by liquid scintillation spectrometric analysis; how it was run: as §1
Mus musculus [5] = species on record: Mus musculus; experiment: Inhibition of ACSL in mouse solubilized bEND.3 cells using [14C]-palmitic acid as substrate assessed as effect on total recovery of radioactive substrate at 15 uM after 2 hrs by liquid scintillation spectrometric analysis; how it was run: as §1
[6] = Inhibition of ACSL in mouse solubilized bEND.3 cells using [14C]-palmitic acid as substrate after 2 mins by liquid scintillation spectrometric analysis; conditions: BEND3, 2 min
How it was run: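 ACSL activity in solubilized bEND3 brain endothelial cells; reaction velocity measured across a range of inhibitor concentrations. EC50 obtained by fitting velocity vs. inhibitor concentration to a constrained three-parameter log(inhibitor) vs. response function.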

Mus musculus [7] = species on record: Mus musculus; experiment: Effect on mean extractable lipid mass in mouse bEND.3 cells at 1.5 uM relative to control; assay type: functional, cell-based
How it was run: (§2)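 Intact bEND3 brain endothelial cells were labelled with [14C]-palmitic acid with inhibitor at a single concentration, against untreated control cultures. Radioactivity was measured in the extractable lipid fraction, the aqueous fraction and the medium, and total recovery was summed (lipid + aqueous + media). Lipid mass was expressed as % of control. Groups were compared with control by one-way ANOVA and Dunnett's test; n = 3 to 9 independent experiments.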

Mus musculus [8] = species on record: Mus musculus; experiment: Inhibition of ACSL in mouse […] bEND.3 cells assessed as inhibition of [14C]-palmitate incorporation into extractable lipids at 1.5 uM after 2 hrs by liquid scintillation spectrometric analysis; how it was run: as §2
Mus musculus [9] = species on record: Mus musculus; experiment: Inhibition of ACSL in mouse solubilized bEND.3 cells using [14C]-palmitic acid as substrate assessed as effect on total recovery of radioactive substrate at 1.5 uM after 2 hrs by liquid scintillation spectrometric analysis; how it was run: as §2
Mus musculus [10] = species on record: Mus musculus; experiment: Inhibition of ACSL in mouse solubilized bEND.3 cells using [14C]-palmitic acid as substrate assessed as increase in unincorporated radioactivity in media at 1.5 uM after 2 hrs by liquid scintillation spectrometric analysis; how it was run: as §2
Leukocyte [11] = experiment: Inhibition of Sprague-Dawley rat leukocytes recruitment assessed as inhibition of cell extravasation in unbranched post-capillary venules of mesentery at 5 uM measured at 120 mins; assay type: functional, tissue-based
How it was run: (§3)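 Recruitment was induced by L-NAME. Rolling, adhesion and extravasation were counted in post-capillary venules of the mesentery at 120 min. Compound was present at 5 or 50 μM, and vehicle-alone controls were run. Results are mean ± SEM of 3 to 7 independent experiments.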

Leukocyte [12] = experiment: Inhibition of Sprague-Dawley rat leukocytes recruitment assessed as inhibition of cell rolling in unbranched post-capillary venules of mesentery at 5 uM measured at 120 mins; assay type: functional, tissue-based; how it was run: as §3
Mus musculus [13] = species on record: Mus musculus; experiment: Inhibition of ACSL in mouse solubilized bEND.3 cells using [14C]-palmitic acid as substrate assessed as decrease in radioactivity in aqueous layer at 1.5 uM after 2 hrs by liquid scintillation spectrometric analysis
Leukocyte [14] = experiment: Inhibition of Sprague-Dawley rat leukocytes recruitment assessed as inhibition of cell adhesion in unbranched post-capillary venules of mesentery at 5 uM measured at 120 mins; assay type: functional, tissue-based; how it was run: as §3
Leukocyte [15] = experiment: Inhibition of Sprague-Dawley rat leukocytes recruitment assessed as inhibition of cell rolling in unbranched post-capillary venules of mesentery at 50 uM measured at 120 mins; assay type: functional, tissue-based
How it was run: (§4)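 Leukocyte recruitment induced by L-NAME, used as an ischemia model, in post-capillary venules of the mesentery. Rolling, adhesion and extravasation scored at 120 minutes with or without compound at 5 or 50 μM; vehicle-alone group included. Mean ± SEM of 3 to 7 independent experiments.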

Leukocyte [16] = experiment: Inhibition of Sprague-Dawley rat leukocytes recruitment assessed as inhibition of cell extravasation in unbranched post-capillary venules of mesentery at 50 uM measured at 120 mins; assay type: functional, tissue-based; how it was run: as §4
Leukocyte [17] = experiment: Inhibition of Sprague-Dawley rat leukocytes recruitment assessed as inhibition of cell adhesion in unbranched post-capillary venules of mesentery at 50 uM measured at 120 mins; assay type: functional, tissue-based; how it was run: as §4

Structure (SMILES)	Activity (Mus musculus [1])	inhibition (Mus musculus [2])	inhibition (Mus musculus [3])	inhibition (Mus musculus [4])	inhibition (Mus musculus [5])	EC50 [6] [µM]	also measured
C=CCCCCCCCCCNc1ccc(C(=O)O)c(O)c1	inactive	Active	Active	Active	Active	6.88	
C=CCCCCCCCCCN(O)/N=N/c1ccc(C(=O)O)cc1						73.1	
CCC/C=C/C/C=C/C=N/N1CCCS1(=O)=O	Active		inactive	inactive		171	
CCC/C=C/C/C=C/C=C/C=N/NN=O [TRIACSIN C]						0.358	Activity (Mus musculus [7]): inactive; inhibition (Mus musculus [8]): Active; inhibition (Mus musculus [9]): Active; inhibition (Mus musculus [10]): Active; inhibition (Leukocyte [11]): Active; inhibition (Leukocyte [12]): Active; inhibition (Mus musculus [13]): Active; inhibition (Leukocyte [14]): Active
C=CCCCCCCCCCNc1ccc(C(=O)O)cc1	inactive	Active	Active	Active	Active	4.95	
C=CCCCCCCCCCn1oc(=O)[nH]c1=O						9.04	
CCC/C=C/C/C=C/C=C/CNO						14.8	
CCC/C=C/C/C=C/C=C/CNc1ccc(C(=O)O)cc1	inactive	Active	Active	Active	Active	5.86	inhibition (Leukocyte [15]): Active; inhibition (Leukocyte [16]): Active; inhibition (Leukocyte [17]): Active; inhibition (Leukocyte [11]): Active; inhibition (Leukocyte [12]): Active; inhibition (Leukocyte [14]): Active
CCC/C=C/C/C=C/C=C/CN(O)/N=N/c1ccc(C(=O)O)cc1						74.8	
CCC/C=C/C/C=C/C=C/Cn1oc(=O)[nH]c1=O						53.5	
CCC/C=C/C/C=C/C=C/CNN1CCCS1(=O)=O						164	
C=CCCCCCCCCCNO	inactive	Active	Active	Active	Active	70.4	inhibition (Leukocyte [15]): Active; inhibition (Leukocyte [16]): Active; inhibition (Leukocyte [17]): Active
CCC/C=C/C/C=C/CN(O)/N=N/c1ccc(C(=O)O)cc1	inactive	Active	Active	Active	Active	26.9	
